# Source: ChEMBL document CHEMBL4400530, “Synthesis and structure-activity relationship studies of water-soluble β-cyclodextrin-glycyrrhetinic acid conjugates as potential anti-influenza virus agents” (Eur J Med Chem, 2019)
# Active and inactive are the calls of the source. The rule behind the calls is not given here.
# Assays:
# [1] = test system: Human gammaherpesvirus 4; assay: Antiviral activity against EBV infected in human Raji cells assessed as reduction in viral genome copy numbers by qRT-PCR analysis; format: functional, organism-based; conditions: human gammaherpesvirus 4, Raji
# [2] = test system: Human alphaherpesvirus 1; assay: Antiviral activity against […] Herpes simplex virus 1 KOS infected in African green monkey Vero cells assessed as reduction in viral titer after 72 hrs by crystal violet staining based assay; format: functional, organism-based; conditions: Human alphaherpesvirus 1, strain KOS
# [3] = test system: Human alphaherpesvirus 1; assay: Antiviral activity against […] Herpes simplex virus 1 B2006 infected in African green monkey Vero cells assessed as reduction in viral titer after 72 hrs by crystal violet staining based assay; format: functional, organism-based; conditions: Human alphaherpesvirus 1, B2006, Vero
# [4] = test system: MDCK; assay: Cytotoxicity against MDCK cells assessed as effect on cell viability at 50 uM measured after 36 hrs by CellTiter-Glo assay; format: cell-based, Canis lupus familiaris; conditions: dog
# Outline: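 MDCK cells (1 × 10⁴ per well) left to adhere 24 h at 37 °C, 5% CO₂. Medium then replaced with fresh medium containing compound at 50 μM, in triplicate. Controls received medium with 1% DMSO. Plates incubated 36 h at 37 °C, 5% CO₂, then viability read by CellTiter-Glo luminescence.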
# [5] = test system: Influenza A virus; assay: Antiviral activity against Influenza A virus (A/WSN/33(H1N1)) infected in MDCK cells assessed as reduction in virus-induced cytopathic effect at 50 uM after 40 hrs by CellTiter-Glo assay; format: functional, organism-based; conditions: A/WSN/1933(H1N1)
# Outline: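 MDCK cells seeded, grown overnight, then infected with A/WSN/33 (H1N1) at MOI 0.1 in DMEM with 1% FBS, 2 μg/mL TPCK-treated trypsin and test compound (final DMSO 1%). Compounds screened at a single 50 μM concentration. Incubation 40 h, then viability read by CellTiter-Glo luminescence. Oseltamivir positive control, DMSO negative control. Virus stock titres determined in MDCK cells by Reed and Muench.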
# [6] = Lipophilicity, log P of the compound; format: physicochemical; conditions: octanol/water
# Outline: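 Calculated value (AlogP, Ghose and Crippen octanol–water partition coefficient at 25 °C), computed in silico rather than measured.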
# [7] = Solubility of the compound in water; format: physicochemical; conditions: buffer
SMILES,EC50 [1],Activity [4],Activity [5],further results
CC1(C)[C@@H](O[C@H]2O[C@H](C(=O)O)[C@@H](O)[C@H](O)[C@H]2O[C@@H]2O[C@H](C(=O)O)[C@@H](O)[C@H](O)[C@H]2O)CC[C@]2(C)[C@H]3C(=O)C=C4[C@@H]5C[C@@](C)(C(=O)O)CC[C@]5(C)CC[C@@]4(C)[C@]3(C)CC[C@@H]12 [GLYCYRRHIZIN],30 µM,–,–,–
CC(O)CNC(=O)[C@@]1(C)CC[C@]2(C)CC[C@]3(C)C(=CC(=O)[C@@H]4[C@@]5(C)CC[C@H](O)C(C)(C)[C@@H]5CC[C@]43C)[C@@H]2C1 (stereo not given in full),–,–,–,EC50 [2]: 4.95 µM; EC50 [3]: 4.95 µM
CC(=O)OC[C@H]1O[C@@H]2O[C@H]3[C@H](OC(C)=O)[C@@H](OC(C)=O)[C@@H](O[C@H]4[C@H](OC(C)=O)[C@@H](OC(C)=O)[C@@H](O[C@H]5[C@H](OC(C)=O)[C@@H](OC(C)=O)[C@@H](O[C@H]6[C@H](OC(C)=O)[C@@H](OC(C)=O)[C@@H](O[C@H]7[C@H](OC(C)=O)[C@@H](OC(C)=O)[C@@H](O[C@H]8[C@H](OC(C)=O)[C@@H](OC(C)=O)[C@@H](O[C@H]1[C@H](OC(C)=O)[C@H]2OC(C)=O)O[C@@H]8COC(C)=O)O[C@@H]7COC(C)=O)O[C@@H]6COC(C)=O)O[C@@H]5Cn1cc(COCCOCCNC(=O)[C@@]2(C)CC[C@]5(C)CC[C@]6(C)C(=CC(=O)[C@@H]7[C@@]8(C)CC[C@H](O)C(C)(C)[C@@H]8CC[C@]76C)[C@@H]5C2)nn1)O[C@@H]4COC(C)=O)O[C@@H]3COC(C)=O,–,Non-Toxic,Active,–
CC(=O)OC[C@H]1O[C@@H]2O[C@H]3[C@H](O)[C@@H](O)[C@@H](O[C@H]4[C@H](O)[C@@H](O)[C@@H](O[C@H]5[C@H](O)[C@@H](O)[C@@H](O[C@H]6[C@H](O)[C@@H](O)[C@@H](O[C@H]7[C@H](O)[C@@H](O)[C@@H](O[C@H]8[C@H](O)[C@@H](O)[C@@H](O[C@H]1[C@H](O)[C@H]2O)O[C@@H]8CO)O[C@@H]7CO)O[C@@H]6CO)O[C@@H]5CO)O[C@@H]4Cn1cc(COCCOCCNC(=O)[C@@]2(C)CC[C@]4(C)CC[C@]5(C)C(=CC(=O)[C@@H]6[C@@]7(C)CC[C@H](O)C(C)(C)[C@@H]7CC[C@]65C)[C@@H]4C2)nn1)O[C@@H]3COC(C)=O,–,Non-Toxic,Active,–
CC1(C)[C@@H](O)CC[C@]2(C)[C@H]3C(=O)C=C4[C@@H]5C[C@@](C)(C(=O)O)CC[C@]5(C)CC[C@@]4(C)[C@]3(C)CC[C@@H]12 [ENOXOLONE],4 µM,–,–,logP [6]: 6.75; solubility [7]: 10.6 µg/mL
